This note sets out measurements from ChEMBL document CHEMBL1145812, “Synthesis and biological evaluation of 18-methoxycoronaridine congeners. Potential antiaddiction agents” (J Med Chem, 2003).

Each structure is given as a SMILES string. pKi: −log10 of the molar value.

For orientation: inhibition means the share of the control response that was lost under treatment. Broadly, the pKi is −log10 of the Ki, conventionally taken in molar units.

Test [1] deals with T1, Neuronal acetylcholine receptor; alpha3/beta4 (Homo sapiens, UniProt P30926+P32297). The test can be described thus: Recovery from Ach evoked currents at alpha3-beta4 nicotinic acetylcholine receptor at 20 uM. The class given is functional. In outline:
(§1)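 HEK293 cells transiently co-transfected with nAChR α3 and β4 cDNAs plus EGFP; EGFP-positive cells recorded 12–36 h later by whole-cell voltage clamp at -70 mV. Pipette: CsCl/CsF/HEPES/EGTA, pH 7.2; bath: NaCl/KCl/HEPES/glucose, pH 7.3. Each compound was co-applied at 20 µM (one at 18 µM) with 1 mM ACh. Reported: percent inhibition, rate of inhibition and percent recovery, as mean ± SEM.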

Test [2] has as its target T1, Neuronal acetylcholine receptor; alpha3/beta4. The test can be described thus: Rate of inhibition of Ach evoked currents at alpha3-beta4 nicotinic acetylcholine receptor by 20 uM concentration. The format is functional. In outline: as §1
Test [3] shares this target. The test is described as follows: Inhibition of Ach evoked currents at alpha3-beta4 nicotinic acetylcholine receptor by 20 uM concentration. The format is functional. The procedure, abridged: as §1
For test [4], the target named is Kappa-type opioid receptor (Cavia porcellus) (UniProt P41144). The test is described as follows: Inhibition of [3H]U-69593 binding to Opioid receptor kappa 1 from guinea pig brain membranes. Also noted: concentration or dose not given beside the values. To be noted: concentration not given here. In outline:
(§2)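 Guinea pig brain membranes (0.5 mg protein/sample) were incubated at 25 °C in 50 mM Tris-HCl, pH 7.5, with receptor-specific radioligand and compound at 1 µM. Nonspecific binding was defined with 10 µM naloxone. Values are the mean ± SE of three separate experiments, each run in triplicate.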

Test [5] has as its target Mu-type opioid receptor (Cavia porcellus) (UniProt P97266). The test can be described thus: Inhibition of [3H]DAMGO binding to Opioid receptor mu 1 from guinea pig brain membranes. Also noted: concentration or dose not given beside the values. To be noted: concentration not given here. In outline: as §2
A short description of test [6]: Relative inhibition index (RI) was determined as the % recovery / (rate of inhibition) and is expressed relative to Compound 3. The class given is functional. The procedure, abridged:
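Read from the same α3β4 whole-cell ACh (1 mM) co-application recordings. The index is percent recovery divided by rate of inhibition, normalised to the parent reference ligand. Values below 1.0 mean lower Ki; values above 1.0 mean higher Ki.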

Test [7] deals with T1, Neuronal acetylcholine receptor; alpha3/beta4. The test can be described thus: Recovery from Ach evoked currents at Nicotinic acetylcholine receptor alpha3-beta4 at 20 uM concentration. The format is functional. The procedure, abridged: as §1
The target of another test is Mu-type opioid receptor (Cavia porcellus, UniProt P97266). The test can be described thus: Binding affinity was determined against Opioid receptor mu 1 from guinea pig brain membranes.
Sequence of Mu-type opioid receptor (P97266 whole entry): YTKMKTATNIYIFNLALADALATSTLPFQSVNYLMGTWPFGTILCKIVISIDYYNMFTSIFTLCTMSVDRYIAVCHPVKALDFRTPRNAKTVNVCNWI
Test [8] deals with T1, Neuronal acetylcholine receptor; alpha3/beta4. The test is described as follows: Rate of inhibition of Ach evoked currents at Nicotinic acetylcholine receptor alpha3-beta4 by 20 uM concentration. The format is functional. The procedure, abridged: as §1
The target is the same in test [9]. The test can be described thus: Binding affinity towards Nicotinic acetylcholine receptor alpha3-beta4 determined from kinetic measures of koff/kon. The format is protein-complex assay. The procedure, abridged:
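Ki was estimated as koff/kon from α3β4 whole-cell recordings with drug at 20 µM co-applied with 1 mM ACh. koff was taken from the rate of recovery and kon from the rate of inhibition.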

Test [10] concerns the target Kappa-type opioid receptor (Cavia porcellus, UniProt P41144). The test is described as follows: Binding affinity was determined against Opioid receptor kappa 1 from guinea pig brain membranes.
Test [11] has as its target T1, Neuronal acetylcholine receptor; alpha3/beta4. The test is described as follows: Inhibition of Ach evoked currents at Nicotinic acetylcholine receptor alpha3-beta4 by 20 uM concentration. The class given is functional. The procedure, abridged: as §1
The target is the same in test [12]. The test can be described thus: Recovery from Ach evoked currents at Nicotinic acetylcholine receptor alpha3-beta4 at 18 uM concentration. The format is functional. In outline:
as §1

For test [13] the target is unchanged. The test can be described thus: Rate of inhibition of Ach evoked currents at Nicotinic acetylcholine receptor alpha3-beta4 by 18 uM concentration. The format is functional. The procedure, abridged: as §1
Test [14] shares this target. The test can be described thus: Inhibition of Ach evoked currents at Nicotinic acetylcholine receptor alpha3-beta4 by 18 uM concentration. The class given is functional. In outline:
as §1

The target is the same in test [15]. The test is described as follows: Recovery from Ach evoked currents at alpha3-beta4 nicotinic acetylcholine receptor at 20 uM concentration. The format is functional. The procedure, abridged: as §1
Test [16] addresses Mu-type opioid receptor (Cavia porcellus) (UniProt P97266). The test is described as follows: Inhibitory activity was determined against Opioid receptor mu 1 from guinea pig brain membranes at 1 uM concentration, using 0.25 nM of [3H]DAMGO radioligand. The note with it: Membrane. In outline: as §2

Sequence of Mu-type opioid receptor (Cavia porcellus) (P97266 whole entry): as above
Sequence of Kappa-type opioid receptor (Cavia porcellus) (P41144 whole entry): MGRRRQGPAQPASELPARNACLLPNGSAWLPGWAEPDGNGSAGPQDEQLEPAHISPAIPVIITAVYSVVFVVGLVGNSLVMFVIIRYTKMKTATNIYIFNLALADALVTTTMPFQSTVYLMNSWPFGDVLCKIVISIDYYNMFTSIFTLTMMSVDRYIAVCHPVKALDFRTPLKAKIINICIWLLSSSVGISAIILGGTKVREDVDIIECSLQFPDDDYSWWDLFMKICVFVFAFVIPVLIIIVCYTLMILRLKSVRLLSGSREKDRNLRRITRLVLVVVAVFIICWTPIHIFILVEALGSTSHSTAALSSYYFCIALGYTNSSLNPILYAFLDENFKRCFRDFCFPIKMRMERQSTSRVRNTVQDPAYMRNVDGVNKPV
Sequence of Kappa-type opioid receptor (P41144 whole entry): as above
T1 sequence (P30926 whole entry): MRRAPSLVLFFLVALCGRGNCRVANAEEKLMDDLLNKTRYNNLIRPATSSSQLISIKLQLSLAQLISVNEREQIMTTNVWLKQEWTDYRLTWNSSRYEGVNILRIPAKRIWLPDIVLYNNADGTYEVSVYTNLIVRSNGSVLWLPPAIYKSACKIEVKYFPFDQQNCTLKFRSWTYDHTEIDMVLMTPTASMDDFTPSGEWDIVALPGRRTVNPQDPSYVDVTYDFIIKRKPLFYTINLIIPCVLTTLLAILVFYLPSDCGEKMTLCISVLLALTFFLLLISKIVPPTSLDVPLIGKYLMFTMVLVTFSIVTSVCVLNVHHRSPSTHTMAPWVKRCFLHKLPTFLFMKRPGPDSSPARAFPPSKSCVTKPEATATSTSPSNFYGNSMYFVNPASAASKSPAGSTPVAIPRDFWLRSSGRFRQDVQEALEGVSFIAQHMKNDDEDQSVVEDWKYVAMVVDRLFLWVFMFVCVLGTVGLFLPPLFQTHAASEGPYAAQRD
T1 sequence (P32297 whole entry): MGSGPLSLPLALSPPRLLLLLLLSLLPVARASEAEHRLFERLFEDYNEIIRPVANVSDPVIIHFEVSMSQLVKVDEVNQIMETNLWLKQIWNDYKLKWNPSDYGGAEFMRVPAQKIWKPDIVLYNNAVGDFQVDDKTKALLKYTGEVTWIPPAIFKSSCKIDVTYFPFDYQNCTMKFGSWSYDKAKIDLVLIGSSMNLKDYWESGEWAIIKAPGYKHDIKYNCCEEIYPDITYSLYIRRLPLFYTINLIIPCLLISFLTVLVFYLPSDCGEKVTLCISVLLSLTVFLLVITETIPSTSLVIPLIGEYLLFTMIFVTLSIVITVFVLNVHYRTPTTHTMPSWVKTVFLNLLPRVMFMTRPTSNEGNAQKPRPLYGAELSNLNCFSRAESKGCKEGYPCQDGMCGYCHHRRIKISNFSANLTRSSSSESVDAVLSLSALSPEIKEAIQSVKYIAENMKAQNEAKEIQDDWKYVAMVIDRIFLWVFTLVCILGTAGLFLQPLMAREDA

With `COCCOC(=O)[C@@]12CC3C[C@H](CCOC)[C@@H]1N(CCc1c2[nH]c2ccccc12)C3`, the Recovery in test [1] was found to be 8%. This molecule came in with a Rate of inhibition in [2] of 6 s⁻¹. In addition, the values for the inhibition in [3], in test [4] and in test [5] were 99%, 24% and 5%, respectively. The RI in test [6] was 0.6.

For `COCC[C@H]1CC2CN3CCc4c([nH]c5ccccc45)[C@](C(=O)OC)(C2)[C@H]13` [18-METHOXYCORONARIDINE], the Recovery in test [7] came out at 12%. Besides, the figures for the pKi (at Mu-type opioid receptor; in test [9]; in test [10]) were 5.96, 6.15 and 5.29, respectively. Besides, the Rate of inhibition in test [8] was 5.5 s⁻¹. Further, the inhibition in [4] came out at 20%; in test [5], 50%; in test [11], 98%. Moreover, in [6], the RI was 1.

`COCC[C@H]1CC2CN3CCc4c([nH]c5ccccc45)[C@](C(=O)NCCO)(C2)[C@H]13` registered a Recovery in test [1] of 80%. The molecule further showed a Rate of inhibition in [2] of 7.9 s⁻¹. Also, the inhibition amounted to 85% in [3], 9% in test [4] and 7% in test [5]. The RI in test [6] amounted to 4.7.

With `COC(=O)[C@@]12CC3C[C@H](CCO)[C@@H]1N(CCc1c2[nH]c2ccccc12)C3`, the Recovery in test [12] came to 73%. In test [13], this molecule showed a Rate of inhibition of 6.5 s⁻¹. In addition, the values for the inhibition in test [14], in test [4] and in [5] were 98%, 4% and 15%, respectively. In test [6], this molecule registered an RI of 5.4.

The molecule `COCCC1C2CN3CCc4c([nH]c5ccccc45)[C@](C(=O)OC)(C2)[C@H]13` (some centres undefined) yielded a Recovery in test [1] of 14%. This molecule also registered a Rate of inhibition in test [2] of 4.1 s⁻¹. Moreover, the inhibition in [3] is 94%; in [4], 10%; in test [5], 18%. In test [6], the RI was found to be 1.6.

Turning to `COCC[C@H]1CC2CN3CCc4c([nH]c5ccccc45)[C@](C(=O)OCCO)(C2)[C@H]13`, in test [1], the Recovery came out at 20%. The molecule also came in with a Rate of inhibition in test [2] of 7.6 s⁻¹. Moreover, the inhibition in test [3] was 97%; in test [4] it was 8%; in [5] it was 8%. The molecule further came in with an RI in [6] of 1.2.

Molecule `COCCNC(=O)[C@@]12CC3C[C@H](CCOC)[C@@H]1N(CCc1c2[nH]c2ccccc12)C3` came in with a Rate of inhibition in [2] of 9.2 s⁻¹. In addition, the inhibition stood at 96% in [3], 6% in [4] and 10% in [5]. Further, the Recovery in test [15] is 46%. Further, the RI in test [6] amounted to 2.3.

As for `COCC[C@H]1CC2CN3CCc4c([nH]c5ccccc45)[C@](C(=O)NCCN(C)C)(C2)[C@H]13`, the Rate of inhibition in test [2] was determined as 9.5 s⁻¹. Further, the inhibition in test [3] came to 93%; in test [4] it was 11%; in [5] it was 4%. The Recovery in test [15] came out at 81%. Also, the RI in [6] was found to be 3.9.

As for `COCC[C@H]1CC2CN3CCc4c([nH]c5ccccc45)[C@](C(=O)OCCN(C)C)(C2)[C@H]13`, the Recovery in test [1] amounted to 16%. For the same molecule, in [2], the Rate of inhibition came to 10.3 s⁻¹. Also, the inhibition in test [3] amounted to 98%; in [4], 78%; in test [5], 16%. In test [10], this molecule had a pKi of 6.73. In [6], this molecule yielded an RI of 0.7.

In test [1], `CNCC[C@H]1CC2CN3CCc4c([nH]c5ccccc45)[C@](C(=O)OC)(C2)[C@H]13` displayed a Recovery of 21%. In test [2], this molecule gave a Rate of inhibition of 8.5 s⁻¹. Besides, the figures for the inhibition in test [3], in test [4] and in test [5] were 98%, 7% and 24%, respectively. The molecule also gave an RI in test [6] of 1.1.

Turning to `COC(=O)[C@@]12CC3C[C@H](CCN(C)C)[C@@H]1N(CCc1c2[nH]c2ccccc12)C3`, in test [1], the Recovery worked out at 16%. Moreover, the Rate of inhibition in [2] worked out at 8 s⁻¹. For the same molecule, the inhibition was 99% in test [3], 11% in test [4] and 15% in test [5]. The molecule also returned an RI in [6] of 0.9.

`COCC[C@H]1CC2CN3CCc4c([nH]c5ccccc45)[C@](C(=O)O)(C2)[C@H]13`: the Recovery in test [1] was 27%. In addition, the Rate of inhibition in test [2] came to 5.1 s⁻¹. Moreover, the inhibition in test [3] is 59%; in [4], 7%; in test [16], 11%. In test [6], this molecule returned an RI of 2.4.

Take `COCC[C@H]1CC2CN3CCc4c([nH]c5ccccc45)[C@](C(=O)NCCCCCCNC(=O)CCCC[C@@H]4SCC5NC(=O)NC54)(C2)C13` (some centres undefined): the results for the inhibition in test [4] and in test [5] were 9% and 19%, respectively.

As for `COC(=O)[C@@]12CC3C[C@H](CCOCc4ccccc4)[C@@H]1N(CCc1c2[nH]c2ccccc12)C3`, the Recovery in test [7] was found to be 0%. In [8], the Rate of inhibition stood at 2.2 s⁻¹. Besides, the figures for the inhibition in test [4], in [16] and in test [11] were 6%, 12% and 64%, respectively.

In test [1], `COCC[C@H]1CC2CN3CCc4c([nH]c5ccccc45)[C@](C(=O)OCCNC(C)=O)(C2)[C@H]13` came in with a Recovery of 45%. This molecule also gave a Rate of inhibition in test [2] of 6.7 s⁻¹. For the same molecule, the inhibition was 95% in [3], 3% in test [4] and 0% in [5]. Further, the RI in test [6] worked out at 3.1.
